24 compounds from ChEMBL document CHEMBL1811829, “Discovery of selective indole-based prostaglandin D₂ receptor antagonist” (Bioorg Med Chem, 2011) can be followed below.

The target in assay [1] is Prostaglandin E2 receptor EP2 subtype (Mus musculus, UniProt Q62053). In words: Displacement of [3H]-PGE2 from mouse EP2 receptor expressed in CHO cells after 60 mins by liquid scintillation counting. Type of assay: cell-based. Put shortly: (§1)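 Membranes from CHO cells stably expressing mEP1, mEP2, mEP3a, mEP4 or mFP were used. The radioligand was 2.5 nM [³H]PGE₂ for EP receptors and 2.5 nM [³H]PGF2α for FP. Buffer was 10 mM KH₂PO₄–KOH pH 6.0 with 1 mM EDTA, 10 mM MgCl₂ and 100 mM NaCl. Incubation was at room temperature, 20 min for mEP1 and 60 min for the others. Samples were filtered on GF/B, washed with phosphate/NaCl pH 6.0, dried 60 min at 60 °C and scintillation counted.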
Sequence of Prostaglandin E2 receptor EP2 subtype (Q62053 whole entry): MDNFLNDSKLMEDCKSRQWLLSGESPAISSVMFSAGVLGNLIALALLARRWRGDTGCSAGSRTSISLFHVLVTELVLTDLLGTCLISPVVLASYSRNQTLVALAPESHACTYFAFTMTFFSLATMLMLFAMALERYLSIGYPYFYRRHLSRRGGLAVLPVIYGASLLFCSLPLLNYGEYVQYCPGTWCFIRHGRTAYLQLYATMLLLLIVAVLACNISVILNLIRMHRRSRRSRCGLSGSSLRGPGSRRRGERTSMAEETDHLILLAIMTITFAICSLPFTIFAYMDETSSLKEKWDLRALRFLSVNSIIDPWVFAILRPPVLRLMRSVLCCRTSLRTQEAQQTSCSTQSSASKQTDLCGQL

Assay [2] deals with Prostaglandin F2-alpha receptor (Mus musculus, UniProt P43117). In words: Displacement of [3H]-PGF2-alpha from mouse FP receptor expressed in CHO cells after 60 mins by liquid scintillation counting. Type of assay: cell-based. An outline of the steps:
as §1

The target of assay [3] is Prostaglandin E2 receptor EP4 subtype (Mus musculus, UniProt P32240). In words: Displacement of [3H]-PGE2 from mouse EP4 receptor expressed in CHO cells after 60 mins by liquid scintillation counting. It counts as cell-based. Put shortly: as §1
Sequence of Prostaglandin E2 receptor EP4 subtype (P32240 whole entry): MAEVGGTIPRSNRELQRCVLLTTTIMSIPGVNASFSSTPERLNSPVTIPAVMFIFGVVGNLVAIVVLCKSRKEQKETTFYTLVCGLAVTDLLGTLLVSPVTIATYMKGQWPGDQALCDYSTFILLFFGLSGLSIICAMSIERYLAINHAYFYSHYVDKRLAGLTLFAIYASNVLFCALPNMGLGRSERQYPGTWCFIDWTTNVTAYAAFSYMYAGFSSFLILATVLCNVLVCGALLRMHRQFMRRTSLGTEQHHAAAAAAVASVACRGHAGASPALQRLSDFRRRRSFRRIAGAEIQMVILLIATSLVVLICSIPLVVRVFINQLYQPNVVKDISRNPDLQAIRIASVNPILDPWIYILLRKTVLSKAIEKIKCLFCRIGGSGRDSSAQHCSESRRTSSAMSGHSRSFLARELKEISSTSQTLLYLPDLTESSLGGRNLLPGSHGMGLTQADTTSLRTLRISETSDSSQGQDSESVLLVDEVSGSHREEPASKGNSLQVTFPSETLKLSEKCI
Assay [4] deals with T1, Prostaglandin E2 receptor EP1 subtype (Mus musculus, UniProt P35375).
T1 sequence (P35375 whole entry): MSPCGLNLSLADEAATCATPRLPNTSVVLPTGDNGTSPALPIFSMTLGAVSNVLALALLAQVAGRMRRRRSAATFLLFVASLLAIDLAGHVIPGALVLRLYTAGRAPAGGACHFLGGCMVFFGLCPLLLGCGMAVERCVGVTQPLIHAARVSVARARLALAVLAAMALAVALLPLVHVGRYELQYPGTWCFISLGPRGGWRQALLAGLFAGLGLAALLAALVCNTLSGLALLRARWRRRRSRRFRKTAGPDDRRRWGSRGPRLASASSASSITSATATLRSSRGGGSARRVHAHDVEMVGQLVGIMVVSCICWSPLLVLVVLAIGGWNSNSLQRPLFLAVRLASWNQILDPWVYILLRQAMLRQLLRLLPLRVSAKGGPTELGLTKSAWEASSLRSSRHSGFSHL
Put plainly: Displacement of [3H]-PGE2 from mouse EP1 receptor expressed in CHO cells after 20 mins by liquid scintillation counting. It counts as cell-based. An outline of the steps:
as §1

The target in assay [5] is T2, Prostaglandin D2 receptor (Mus musculus, UniProt P70263).
T2 sequence (P70263 whole entry): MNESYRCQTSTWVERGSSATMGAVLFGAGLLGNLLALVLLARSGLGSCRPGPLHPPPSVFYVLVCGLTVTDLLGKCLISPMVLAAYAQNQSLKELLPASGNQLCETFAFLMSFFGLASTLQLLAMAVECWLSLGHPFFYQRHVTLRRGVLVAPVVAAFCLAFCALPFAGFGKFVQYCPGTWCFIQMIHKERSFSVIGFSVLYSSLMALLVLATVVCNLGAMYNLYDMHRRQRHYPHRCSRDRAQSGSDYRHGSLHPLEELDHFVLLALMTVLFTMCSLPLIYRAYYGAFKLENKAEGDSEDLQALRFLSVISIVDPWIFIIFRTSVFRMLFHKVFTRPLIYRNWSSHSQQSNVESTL
In words: Displacement of [3H]-PGD2 from mouse DP receptor expressed in CHO cells after 20 mins by liquid scintillation counting. It counts as cell-based. Put shortly: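 Membranes from CHO cells stably expressing mDP were incubated with 2.5 nM [³H]PGD₂ and compounds at various concentrations. Buffer was 25 mM HEPES–NaOH pH 7.4 with 1 mM EDTA, 5 mM MgCl₂ and 10 mM MnCl₂, for 20 min at room temperature. Samples were filtered on GF/B and washed with Tris–HCl pH 7.4, NaCl, 0.01% BSA. Filters were dried 60 min at 60 °C and read by scintillation counting. Nonspecific binding was set with excess unlabeled PGD₂.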

The next assay addresses T3, Thromboxane A2 receptor (Homo sapiens, UniProt P21731).
T3 sequence (P21731 whole entry): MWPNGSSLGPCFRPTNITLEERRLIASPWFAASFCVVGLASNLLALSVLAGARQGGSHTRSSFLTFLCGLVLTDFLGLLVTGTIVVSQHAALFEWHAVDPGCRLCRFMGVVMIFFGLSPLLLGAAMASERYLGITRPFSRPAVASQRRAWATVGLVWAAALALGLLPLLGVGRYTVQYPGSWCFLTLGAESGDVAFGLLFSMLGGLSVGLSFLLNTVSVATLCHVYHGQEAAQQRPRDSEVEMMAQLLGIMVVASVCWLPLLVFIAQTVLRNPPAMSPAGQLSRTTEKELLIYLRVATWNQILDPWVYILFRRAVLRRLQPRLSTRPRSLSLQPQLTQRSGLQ
Put plainly: Displacement of [3H]-SQ29548 from human TP receptor expressed in CHO cells after 30 mins by liquid scintillation counting. It counts as cell-based. Put shortly:
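Membranes from CHO cells expressing hTP were incubated with 5.0 nM [³H]-SQ29548 and compounds at various concentrations. Buffer was 10 mM Tris–HCl pH 7.5 with 100 mM NaCl, for 30 min at room temperature. Samples were filtered on GF/B, washed with the same buffer, dried 60 min at 60 °C and scintillation counted. Nonspecific binding was set with excess unlabeled SQ29548.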

The target of a further assay is Prostacyclin receptor (Homo sapiens, UniProt P43119). In words: Displacement of [3H]-Iloprost from human IP receptor expressed in CHO cells after 30 mins by liquid scintillation counting. Type of assay: cell-based. Put shortly:
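Membranes from CHO cells expressing hIP were incubated with 5.0 nM [³H]Iloprost and compounds at various concentrations. Buffer was 50 mM Tris–HCl pH 7.5 with 1 mM EDTA and 10 mM MgCl₂, for 30 min at room temperature. Samples were filtered on GF/B, washed with 10 mM Tris–HCl/100 mM NaCl pH 7.5, dried 60 min at 60 °C and scintillation counted.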

Assay [6] addresses T4, Prostaglandin E2 receptor EP3 subtype (Mus musculus, UniProt P30557).
T4 sequence (P30557 whole entry): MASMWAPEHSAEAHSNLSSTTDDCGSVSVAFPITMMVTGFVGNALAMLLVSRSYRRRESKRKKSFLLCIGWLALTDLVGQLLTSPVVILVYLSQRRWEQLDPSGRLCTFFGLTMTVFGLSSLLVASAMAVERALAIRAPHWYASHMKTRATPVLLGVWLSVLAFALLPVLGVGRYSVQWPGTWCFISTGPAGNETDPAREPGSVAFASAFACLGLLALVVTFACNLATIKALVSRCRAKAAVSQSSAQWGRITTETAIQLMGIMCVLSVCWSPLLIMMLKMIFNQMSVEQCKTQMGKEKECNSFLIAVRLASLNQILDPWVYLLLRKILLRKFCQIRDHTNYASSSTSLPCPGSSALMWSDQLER
In words: Displacement of [3H]-PGE2 from mouse EP3 receptor expressed in CHO cells after 60 mins by liquid scintillation counting. It counts as cell-based. An outline of the steps:
as §1

In assay [7] the target is T2, Prostaglandin D2 receptor. In words: Antagonist activity at mouse DP receptor expressed in CHO cells assessed as inhibition of PGD2-induced cAMP accumulation after 10 mins by enzyme immunoassay in the presence of 0.1% BSA. It counts as functional, cell-based. An outline of the steps: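 CHO cells stably expressing mDP were seeded at 1 × 10⁵ cells/well and grown 2 days. They were preincubated about 10 min at 37 °C in MEM with Diclofenac, then given assay medium (MEM, 0.1% BSA, 1 mM IBMX, Diclofenac). Test compound at various concentrations plus 10 nM PGD₂ was added for 10 min at 37 °C. The reaction was stopped with ice-cold 10% TCA and TCA was extracted. cAMP was measured by EIA. IC50 came from cAMP relative to the PGD₂-only maximum.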

Sequence of Prostacyclin receptor (P43119 whole entry): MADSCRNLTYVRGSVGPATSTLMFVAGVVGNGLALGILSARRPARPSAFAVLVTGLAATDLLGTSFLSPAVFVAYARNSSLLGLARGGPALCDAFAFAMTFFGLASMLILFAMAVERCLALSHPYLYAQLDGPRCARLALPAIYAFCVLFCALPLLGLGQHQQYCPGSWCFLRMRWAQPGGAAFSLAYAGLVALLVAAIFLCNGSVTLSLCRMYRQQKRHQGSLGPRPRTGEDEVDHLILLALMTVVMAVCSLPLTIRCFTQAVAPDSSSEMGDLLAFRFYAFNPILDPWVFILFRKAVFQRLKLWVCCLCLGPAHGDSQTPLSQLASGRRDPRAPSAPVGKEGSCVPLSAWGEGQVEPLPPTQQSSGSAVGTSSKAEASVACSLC
Sequence of Prostaglandin F2-alpha receptor (P43117 whole entry): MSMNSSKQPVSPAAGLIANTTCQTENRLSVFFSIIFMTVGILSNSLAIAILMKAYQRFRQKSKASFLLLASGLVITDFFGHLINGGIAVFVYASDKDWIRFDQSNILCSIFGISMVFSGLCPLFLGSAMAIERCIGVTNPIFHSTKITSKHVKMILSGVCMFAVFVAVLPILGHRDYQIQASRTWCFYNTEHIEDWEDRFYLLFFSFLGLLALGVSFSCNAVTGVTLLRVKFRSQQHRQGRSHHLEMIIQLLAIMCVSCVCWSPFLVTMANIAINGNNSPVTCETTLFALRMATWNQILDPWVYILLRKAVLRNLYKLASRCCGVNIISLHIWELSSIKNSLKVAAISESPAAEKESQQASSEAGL

Regarding `Cc1c(CC(=O)O)c2ccccc2n1C(=O)c1ccc(OC[C@@H]2CN(C)c3ccccc3O2)cc1`, the Ki is 210 nM in assay [1]; 2100 nM in assay [2]; above 10000 nM in assay [3]; above 10000 nM in [4]; 7.7 nM in assay [5]; above 10000 nM at Thromboxane A2 receptor. In addition, the Ki was 200 nM at Prostacyclin receptor and 1700 nM in [6].

For the compound `Cc1c(CC(=O)O)c2cc(Cl)ccc2n1C(=O)c1ccc(OC[C@@H]2CN(C)c3ccccc3O2)cc1`, the Ki was 330 nM in [1]; 2200 nM in assay [2]; above 10000 nM in [3]; above 10000 nM in assay [4]; 29 nM in [5]; 49 nM at Prostacyclin receptor. The compound further had a Ki in [6] above 10000 nM. Besides, the IC50 in assay [7] was found to be 3.1 nM.

For the compound `COc1ccc2c(c1)c(CC(=O)O)c(C)n2C(=O)c1ccc(OC[C@@H]2CN(C)c3ccccc3O2)cc1`, the Ki in assay [1] is 310 nM; in [3], 3000 nM; in assay [4], above 10000 nM; in assay [5] it was 9.9 nM; at Prostacyclin receptor it was 1000 nM; in assay [6] it was 2500 nM.

With `Cc1c(CC(=O)O)c2ccccc2n1C(=O)c1ccc(OC[C@@H]2CN(C)c3ccccc3O2)cc1F`, the results for the inhibition constant Ki (in [5]; on Prostacyclin receptor) were 3.8 nM and 110 nM, respectively. In addition, the IC50 in assay [7] came to 2.5 nM.

Consider `Cc1cc(C(=O)n2c(C)c(CC(=O)O)c3ccccc32)ccc1OC[C@@H]1CN(C)c2ccccc2O1`, for which the Ki in assay [5] amounted to 140 nM; at Prostacyclin receptor it was 72 nM.

For the compound `Cc1c(CC(=O)O)c2ccccc2n1C(=O)c1ccc(OC[C@@H]2CN(C)c3ccccc3O2)c(Cl)c1`, the results for the Ki (in assay [5]; on Prostacyclin receptor) were 380 nM and 91 nM, respectively.

Take `Cc1c(CC(=O)O)c2ccccc2n1C(=O)c1ccc(OC[C@@H]2CN(C)c3ccccc3O2)c(F)c1`: the Ki in assay [5] came to 240 nM; at Prostacyclin receptor, 210 nM.

On to `COc1cc(C(=O)n2c(C)c(CC(=O)O)c3ccccc32)ccc1OC[C@@H]1CN(C)c2ccccc2O1`, for which the Ki in assay [5] is 340 nM; at Prostacyclin receptor it was 430 nM.

As to `Cc1c(OC[C@@H]2CN(C)c3ccccc3O2)ccc(C(=O)n2c(C)c(CC(=O)O)c3ccccc32)c1C`, the Ki in assay [5] was determined as 380 nM; at Prostacyclin receptor, 98 nM.

For the compound `Cc1cc(C(=O)n2c(C)c(CC(=O)O)c3ccccc32)c(C)cc1OC[C@@H]1CN(C)c2ccccc2O1`, the Ki in assay [5] turned out to be 360 nM; on Prostacyclin receptor, 94 nM.

`Cc1cc(OC[C@@H]2CN(C)c3ccccc3O2)ccc1C(=O)n1c(C)c(CC(=O)O)c2cc(F)ccc21`: the figures for the Ki (in [5]; at Prostacyclin receptor) were 2.7 nM and 130 nM, respectively. In assay [7], the IC50 came out at 3.2 nM.

For `Cc1c(CC(=O)O)c2cc(F)ccc2n1C(=O)c1ccc(OC[C@@H]2CN(C)c3ccccc3O2)cc1F`, the results for the inhibitory constant (Ki) (in assay [5]; at Prostacyclin receptor) were 3.8 nM and 320 nM, respectively. The IC50 in assay [7] worked out at 0.7 nM.

Turning to `Cc1cc(C(=O)n2c(C)c(CC(=O)O)c3cc(F)ccc32)ccc1OC[C@@H]1CN(C)c2ccccc2O1`, the results for the Ki (in assay [5]; on Prostacyclin receptor) were 59 nM and 160 nM, respectively. Also, in [7], the IC50 was found to be 42 nM.

Regarding `COc1cc(C(=O)n2c(C)c(CC(=O)O)c3cc(F)ccc32)ccc1OC[C@@H]1CN(C)c2ccccc2O1`, the IC50 in assay [7] came to 68 nM. The compound further came in with a Ki on Prostacyclin receptor of 1500 nM.

Turning to `Cc1c(OC[C@@H]2CN(C)c3ccccc3O2)ccc(C(=O)n2c(C)c(CC(=O)O)c3cc(F)ccc32)c1C`, in assay [7], the IC50 worked out at 32 nM. The compound further returned an inhibition constant (Ki) on Prostacyclin receptor of 230 nM.

On to `Cc1cc(C(=O)n2c(C)c(CC(=O)O)c3cc(F)ccc32)c(C)cc1OC[C@@H]1CN(C)c2ccccc2O1`, for which the Ki was 14 nM in [5] and 93 nM on Prostacyclin receptor. For the same compound, the IC50 in assay [7] was 2.8 nM.

As for `Cc1cc(OC[C@@H]2COc3ccccc3O2)ccc1C(=O)n1c(C)c(CC(=O)O)c2ccccc21`, the Ki was 22 nM in [5] and 570 nM at Prostacyclin receptor. The IC50 in assay [7] was found to be 3.8 nM.

Regarding `Cc1cc(OC[C@@H]2COc3ccccc32)ccc1C(=O)n1c(C)c(CC(=O)O)c2ccccc21`, the Ki was 43 nM in assay [5] and 2100 nM on Prostacyclin receptor. Moreover, the IC50 in [7] stood at 72 nM.

Consider `Cc1cc(OC[C@@H]2Cc3ccccc3O2)ccc1C(=O)n1c(C)c(CC(=O)O)c2ccccc21`, for which the Ki was found to be 7.1 nM in [5] and 280 nM on Prostacyclin receptor. In addition, the IC50 in [7] stood at 7 nM.

On to `Cc1cc(OCC2Oc3ccccc3O2)ccc1C(=O)n1c(C)c(CC(=O)O)c2ccccc21`, for which, in assay [7], the half-inhibitory concentration (IC50) amounted to 43 nM. The compound also yielded a Ki on Prostacyclin receptor of 3000 nM.

For `Cc1cc(OCC2Cc3ccccc3N2C)ccc1C(=O)n1c(C)c(CC(=O)O)c2ccccc21` (configuration not stated), in assay [7], the half-maximal inhibitory concentration (IC50) was found to be 6.2 nM. Further, the Ki at Prostacyclin receptor was above 10000 nM.

For the compound `CCN1c2ccccc2CC1COc1ccc(C(=O)n2c(C)c(CC(=O)O)c3ccccc32)c(C)c1` (configuration not stated), the Ki in assay [5] amounted to 22 nM; on Prostacyclin receptor it was 5100 nM. Further, the IC50 in assay [7] stood at 3.1 nM.

On to `Cc1cc(OC[C@@H]2COc3ccc(F)cc32)ccc1C(=O)n1c(C)c(CC(=O)O)c2ccccc21`, for which the Ki was found to be 5.4 nM in [5] and 520 nM on Prostacyclin receptor. In addition, the IC50 in [7] came out at 1.8 nM.

`COc1ccc2c(c1)c(CC(=O)O)c(C)n2C(=O)c1ccc(Cl)cc1` [INDOMETHACIN]: the Ki in [1], in assay [3], in assay [4], in assay [5] and in [6] was above 10000 nM throughout.
